According to ChEMBL document CHEMBL1123877, “Metabolic synthesis of arylacetic acid antiinflammatory drugs from arylhexenoic acids. 2. Indomethacin” (1987):

Key:
[1] = tested on: Mus musculus; experiment: Inhibition of phenylbenzoquinone writhing in mice was tested at the dose of 30 mg/kg for 1 hr; format: functional
How it was run: (§1)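 Male CD-1 mice, 18-22 g, groups of 10, fasted overnight. Oral dose in 1% methylcellulose (0.1 mL/10 g) at set times before phenylbenzoquinone, 2.0 mg/kg ip. Writhes counted 5-15 min after PBQ. % inhibition = 100 − (drug mean/vehicle mean × 100).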

[2] = tested on: Mus musculus; experiment: Inhibition of phenylbenzoquinone writhing in mice was tested at the dose of 30 mg/kg for 2 hr; format: functional; how it was run: as §1
[3] = tested on: Mus musculus; experiment: Inhibition of phenylbenzoquinone writhing in mice was tested at the dose of 30 mg/kg for 4 hr; format: functional; how it was run: as §1
[4] = tested on: Rattus norvegicus; experiment: Analgesic activity was measured in rat yeast induced hyperalgesia assay at a dose of 30 mg/kg for 1 hr.; format: functional
How it was run: (§2)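 Female Sprague-Dawley rats, 50-60 g, groups of 10, fasted overnight. Brewer's yeast (5% in 0.1 mL) injected subplantar. Compound given orally in 1% methylcellulose, 0.1 mL/10 g. Each group tested once, always 3 h after yeast. An animal counts as analgesic if vocalization needs ≥25 mmHg on the inflamed paw. Result is percent of animals analgesic.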

[5] = tested on: Rattus norvegicus; experiment: Analgesic activity was measured in rat yeast induced hyperalgesia assay at a dose of 30 mg/kg for 4 hr.; format: functional; how it was run: as §2
[6] = tested on: Rattus norvegicus; experiment: Analgesic activity was measured in rat yeast induced hyperalgesia assay at a dose of 30 mg/kg for 8 hr.; format: functional; how it was run: as §2
[7] = tested on: Rattus norvegicus; experiment: Plasma drug level was measured in rat yeast induced hyperalgesia assay in presence of drug 6 or 7 at a dose of 30 mg/kg for 4 hr.; format: functional
How it was run: (§3)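 Rats are bled after the yeast hyperalgesia test. 50 μL plasma is mixed with an equal volume of 0.1 N HCl and injected directly on a C-18 reverse-phase HPLC column. Eluent is methanol/0.01 M phosphate pH 4 (65:35), 1.5 mL/min, with UV detection at 254 nm. Parent compound and indomethacin are quantified against standard calibration. Mean ± SEM, n=10.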

[8] = tested on: Rattus norvegicus; experiment: Plasma drug level was measured in rat yeast induced hyperalgesia assay in presence of drug 6 or 7 at a dose of 30 mg/kg for 1 hr.; format: functional; how it was run: as §3
[9] = tested on: Rattus norvegicus; experiment: Plasma drug level was measured in rat yeast induced hyperalgesia assay in presence of drug 6 or 7 at a dose of 30 mg/kg for 8 hr.; format: functional; how it was run: as §3
[10] = tested on: Rattus norvegicus; experiment: Plasma drug level was measured in rat yeast induced hyperalgesia assay in presence of indomethacin at a dose of 30 mg/kg for 1 hr.; format: functional; how it was run: as §3
[11] = tested on: Rattus norvegicus; experiment: Plasma drug level was measured in rat yeast induced hyperalgesia assay in presence of indomethacin at a dose of 30 mg/kg for 4 hr.; format: functional; how it was run: as §3
[12] = tested on: Rattus norvegicus; experiment: Plasma drug level was measured in rat yeast induced hyperalgesia assay in presence of indomethacin at a dose of 30 mg/kg for 8 hr.; format: functional; how it was run: as §3
[13] = tested on: Rattus norvegicus; experiment: (§4) Vocalization threshold value was measured in rat yeast induced hyperalgesia assay at a dose of 30 mg/kg for 8 hr.; format: functional
How it was run: (§5)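 Female Sprague-Dawley rats, 50-60 g, groups of 10, fasted overnight. Brewer's yeast (5% in 0.1 mL) injected subplantar, then oral dosing in 1% methylcellulose. An air-driven piston (2 mm) presses the plantar surface of the normal and yeast-injected paws. The pressure that causes vocalization is read on a manometer in mmHg, tested 3 h after yeast. Normal vs inflamed paw compared by paired t test. Mean ± SEM.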

[14] = tested on: Rattus norvegicus; experiment: Vocalization threshold value was measured in rat yeast induced hyperalgesia assay at a dose of 30 mg/kg for 1 hr.; format: functional; how it was run: as §5
[15] = tested on: Rattus norvegicus; experiment: Vocalization threshold value was measured in rat yeast induced hyperalgesia assay at a dose of 30 mg/kg for 4 hr.; format: functional; how it was run: as §5
[16] = tested on: Rattus norvegicus; experiment: as §4; format: functional; remark: listed apart in the source
[17] = tested on: Rattus norvegicus; experiment: Vocalization threshold value was measured in rat yeast induced hyperalgesia assay at a dose of 10 mg/kg for 1 hr.; format: functional; how it was run: as §5
[18] = tested on: Mus musculus; experiment: Inhibition of phenylbenzoquinone writhing in mice was tested at the dose of 30 mg/kg for 6 hr; format: functional; how it was run: as §1
[19] = tested on: Rattus norvegicus; experiment: Analgesic activity was measured in rat yeast induced hyperalgesia assay at a dose of 10 mg/kg for 6 hr.; format: functional; how it was run: as §2
[20] = tested on: Rattus norvegicus; experiment: Analgesic activity was measured in rat yeast induced hyperalgesia assay at a dose of 10 mg/kg for 8 hr.; format: functional; how it was run: as §2
[21] = tested on: Rattus norvegicus; experiment: Analgesic activity was measured in rat yeast induced hyperalgesia assay at a dose of 30 mg/kg for 12 hr.; format: functional; how it was run: as §2
[22] = tested on: Rattus norvegicus; experiment: Analgesic activity was measured in rat yeast induced hyperalgesia assay at a dose of 30 mg/kg for 24 hr.; format: functional; how it was run: as §2
[23] = tested on: Rattus norvegicus; experiment: Plasma drug level was measured in rat yeast induced hyperalgesia assay in presence of drug 6 or 7 at a dose of 30 mg/kg for 12 hr; format: functional; how it was run: as §3
[24] = tested on: Rattus norvegicus; experiment: Plasma drug level was measured in rat yeast induced hyperalgesia assay in presence of indomethacin at a dose of 30 mg/kg for 12 hr.; format: functional; how it was run: as §3
[25] = tested on: Rattus norvegicus; experiment: Plasma drug level was measured in rat yeast induced hyperalgesia assay in presence of indomethacin at a dose of 30 mg/kg for 24 hr.; format: functional; how it was run: as §3
[26] = tested on: Rattus norvegicus; experiment: (§6) Vocalization threshold value was measured in rat yeast induced hyperalgesia assay at a dose of 30 mg/kg for 24 hr.; format: functional
[27] = tested on: Rattus norvegicus; experiment: Vocalization threshold value was measured in rat yeast induced hyperalgesia assay at a dose of 10 mg/kg for 6 hr.; format: functional; how it was run: as §5
[28] = tested on: Rattus norvegicus; experiment: (§7) Vocalization threshold value was measured in rat yeast induced hyperalgesia assay at a dose of 10 mg/kg for 8 hr.; format: functional
[29] = tested on: Rattus norvegicus; experiment: Vocalization threshold value was measured in rat yeast induced hyperalgesia assay at a dose of 30 mg/kg for 12 hr.; format: functional; how it was run: as §5
[30] = tested on: Rattus norvegicus; experiment: as §6; format: functional; how it was run: as §5; remark: listed apart in the source
[31] = tested on: Rattus norvegicus; experiment: Analgesic activity was measured in rat yeast induced hyperalgesia assay at a dose of 10 mg/kg for 1 hr.; format: functional; how it was run: as §2
[32] = tested on: Rattus norvegicus; experiment: as §7; format: functional; how it was run: as §5; remark: listed apart in the source
[33] = tested on: Mus musculus; experiment: Inhibition of phenylbenzoquinone writhing in mice was tested at the dose of 3 mg/kg for 1 hr; format: functional; how it was run: as §1
[34] = tested on: Mus musculus; experiment: Inhibition of phenylbenzoquinone writhing in mice was tested at the dose of 3 mg/kg for 2 hr; format: functional; how it was run: as §1
[35] = tested on: Mus musculus; experiment: Inhibition of phenylbenzoquinone writhing in mice was tested at the dose of 3 mg/kg for 4 hr; format: functional; how it was run: as §1
[36] = tested on: Mus musculus; experiment: Compound was tested for […] activity in mice after perorally administered at 1 hr; format: functional; details: po
[37] = tested on: Rattus norvegicus; experiment: Analgesic activity was measured in rat yeast induced hyperalgesia assay at a dose of 10 mg/kg for 12 hr.; format: functional; how it was run: as §2
[38] = tested on: Rattus norvegicus; experiment: Analgesic activity was measured in rat yeast induced hyperalgesia assay at a dose of 10 mg/kg for 24 hr.; format: functional; how it was run: as §2
[39] = tested on: Rattus norvegicus; experiment: Analgesic activity was measured in rat yeast induced hyperalgesia assay at a dose of 10 mg/kg for 4 hr.; format: functional; how it was run: as §2
[40] = tested on: Rattus norvegicus; experiment: Plasma drug level was measured in rat yeast induced hyperalgesia assay in presence of indomethacin at a dose of 10 mg/kg for 12 hr.; format: functional; how it was run: as §3
[41] = tested on: Rattus norvegicus; experiment: Plasma drug level was measured in rat yeast induced hyperalgesia assay in presence of indomethacin at a dose of 10 mg/kg for 1 hr.; format: functional; how it was run: as §3
[42] = tested on: Rattus norvegicus; experiment: Plasma drug level was measured in rat yeast induced hyperalgesia assay in presence of indomethacin at a dose of 10 mg/kg for 24 hr.; format: functional; how it was run: as §3
[43] = tested on: Rattus norvegicus; experiment: Plasma drug level was measured in rat yeast induced hyperalgesia assay in presence of indomethacin at a dose of 10 mg/kg for 4 hr.; format: functional; how it was run: as §3
[44] = tested on: Rattus norvegicus; experiment: Plasma drug level was measured in rat yeast induced hyperalgesia assay in presence of indomethacin at a dose of 10 mg/kg for 8 hr.; format: functional; how it was run: as §3
[45] = tested on: Rattus norvegicus; experiment: (§8) Vocalization threshold value was measured in rat yeast induced hyperalgesia assay at a dose of 10 mg/kg for 4 hr.; format: functional
[46] = tested on: Rattus norvegicus; experiment: Vocalization threshold value was measured in rat yeast induced hyperalgesia assay at a dose of 10 mg/kg for 12 hr.; format: functional; how it was run: as §5
[47] = tested on: Rattus norvegicus; experiment: Vocalization threshold value was measured in rat yeast induced hyperalgesia assay at a dose of 10 mg/kg for 24 hr.; format: functional; how it was run: as §5
[48] = tested on: Rattus norvegicus; experiment: as §8; format: functional; how it was run: as §5; remark: listed apart in the source
[49] = tested on: Rattus norvegicus; experiment: Compound was tested for hyperalgesia activity in rats after perorally administered at 1 hr; details: po

## COc1ccc2c(c1)c(/C=C/CC(=O)O)c(C)n2C(=O)c1ccc(Cl)cc1
[1]
  Writhes: 34
  inhibition in vivo at 30 mg/kg: 19%
[2]
  Writhes: 28.6
  inhibition in vivo at 30 mg/kg: 32%
[3]
  Writhes: 23
  inhibition in vivo at 30 mg/kg: 46%
[4]
  Analgesic: 10%
[5]
  Analgesic: 30%
[6]
  Analgesic: 30%
[7]
  Drug level: 17 µg/mL
[8]
  Drug level: 26 µg/mL
[9]
  Drug level: 10 µg/mL
[10]
  Drug level: <1 µg/mL
[11]
  Drug level: <1 µg/mL
[12]
  Drug level: <1 µg/mL
[13]
  Inflamed: 21.6 mmHg
[14]
  Inflamed: 14.2 mmHg
[15]
  Inflamed: 20.2 mmHg
  Normal: 23.4 mmHg
[16]
  Normal: 25.4 mmHg
[17]
  Normal: 25.8 mmHg
[18]
  Writhes: 29.5
  inhibition in vivo at 30 mg/kg: 28%

## COc1ccc2c(c1)c(/C=C/CCCC(=O)O)c(C)n2C(=O)c1ccc(Cl)cc1
[1]
  Writhes: 16.4
  inhibition in vivo at 30 mg/kg: 20%
[2]
  Writhes: 15.3
  inhibition in vivo at 30 mg/kg: 26%
[3]
  Writhes: 7.2
  inhibition in vivo at 30 mg/kg: 65%
[19]
  Analgesic: 40%
[20]
  Analgesic: 40%
[21]
  Analgesic: 60%
[4]
  Analgesic: 60%
[22]
  Analgesic: 0%
[5]
  Analgesic: 60%
[6]
  Analgesic: 100%
[7]
  Drug level: 24.1 µg/mL
[23]
  Drug level: 1.1 µg/mL
[9]
  Drug level: 6.1 µg/mL
[24]
  Drug level: 2.2 µg/mL
[25]
  Drug level: 1.6 µg/mL
[11]
  Drug level: 2.2 µg/mL
[12]
  Drug level: 2.1 µg/mL
[26]
  Inflamed: 13 mmHg
[13]
  Inflamed: 27.6 mmHg
[27]
  Inflamed: 21.6 mmHg
  Normal: 22 mmHg
[28]
  Normal: 23.2 mmHg
[29]
  Inflamed: 25 mmHg
  Normal: 25.2 mmHg
[14]
  Inflamed: 25.4 mmHg
  Normal: 23 mmHg
[30]
  Normal: 24.4 mmHg
[15]
  Inflamed: 26 mmHg
  Normal: 24.8 mmHg
[16]
  Normal: 25.6 mmHg
[17]
  Inflamed: 16.8 mmHg
  Normal: 24 mmHg
[31]
  Analgesic: 10%
[32]
  Inflamed: 23.8 mmHg

## COc1ccc2c(c1)c(CC(=O)O)c(C)n2C(=O)c1ccc(Cl)cc1 [INDOMETHACIN]
[33]
  Writhes: 4.8
  inhibition in vivo at 3 mg/kg: 89%
[34]
  Writhes: 38.3
  inhibition in vivo at 3 mg/kg: 16%
[35]
  Writhes: 32.9
  inhibition in vivo at 3 mg/kg: 28%
[36]
  ED50: 3 mg/kg
[37]
  Analgesic: 0%
[38]
  Analgesic: 0%
[39]
  Analgesic: 100%
[20]
  Analgesic: 40%
[40]
  Drug level: 9.8 µg/mL
[41]
  Drug level: 21 µg/mL
[42]
  Drug level: 3.3 µg/mL
[43]
  Drug level: 38 µg/mL
[44]
  Drug level: 21 µg/mL
[45]
  Inflamed: 32 mmHg
[28]
  Normal: 28.4 mmHg
[46]
  Inflamed: 15.6 mmHg
  Normal: 24.4 mmHg
[17]
  Inflamed: 30 mmHg
  Normal: 27.9 mmHg
[47]
  Inflamed: 16 mmHg
  Normal: 22.4 mmHg
[48]
  Normal: 26.8 mmHg
[31]
  Analgesic: 70%
[32]
  Inflamed: 28.4 mmHg
[49]
  ED50: 5 mg/kg
